# Assay results published in ChEMBL document CHEMBL4699431, “Design and synthesis of substituted (1-(benzyl)-1H-1,2,3-triazol-4-yl)(piperazin-1-yl)methanone conjugates: study on their apoptosis inducing ability and tubulin polymerization inhibition” (RSC Med Chem, 2020).
# Active and inactive are the calls of the source. No cut-off for these calls is given here.
# Key:
# BT-474 [1] = assay: Cell cycle arrest in human BT-474 cells assessed as increase in accumulation in G1 phase at 2.5 uM by propidium iodide staining based flow cytometry(reference value: 4.06%); type: functional
# Method in brief: (§1)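 Seeded at 1 x 10⁵ cells/well, after 24 h serum-starved 6 h to synchronize, then returned to FBS-containing medium and treated at 0.5, 1 and 2.5 μM. Harvested cells were PBS-washed, fixed in ice-cold 70% ethanol, stained with propidium iodide (50 μg/mL) plus RNase A for 20 min at 37 °C in the dark. About 10,000 events analysed by flow cytometry.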
# BT-474 [2] = assay: Induction of morphological changes in human BT-474 cells assessed as […] incubated for 48 hrs by phase-contrast microscope method; type: functional, cell-based; details: dose microM 0.5-2.5, time 48.0 hrs
# Method in brief: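 Plated at 5×10^4 cells/well, dosed after 24 h at 0.5, 1 and 2.5 μM. After 48 h, morphology was examined and photographed under phase-contrast microscopy.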
# BT-474 [3] = assay: Induction of apoptosis in human BT-474 cells assessed as chromatin damage at 0.5 to 2.5 uM incubated for 24 hrs by DAPI staining based DAPI staining based confocal microscopic analysis; type: functional, cell-based; details: dose microM 0.5-2.5, time 24.0 hrs
# BT-474 [4] = assay: Cell cycle arrest in human BT-474 cells assessed as increase in accumulation in S phase at 0.5 uM by propidium iodide staining based flow cytometry(reference value: 2.22%); type: functional; method in brief: as §1
# BT-474 [5] = assay: Induction of mitochondrial membrane potential loss in human BT-474 cells assessed as depolarized cell population (P2) at 0.5 uM incubated for 48 hrs by JC1 staining based flow cytometry (reference value: 0.48 %); type: functional
# Method in brief: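 Cells (1x10⁶/mL) adhered overnight, then exposed to 0.5, 1 and 2.5 μM for 48 h. Collected, PBS-washed, incubated with JC-1 dye (1 μM) for 30 min at 37 °C, washed twice, trypsinized, centrifuged and read by flow cytometry.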
# BT-474 [6] = assay: Cell cycle arrest in human BT-474 cells assessed as decrease in G0/G1 accumulation in phase at 2.5 uM by propidium iodide staining based flow cytometry(reference value: 60.53%); type: functional; parameters: scale not given: the % may be the effect or the level left; method in brief: as §1
# Tubulin (Homo sapiens) = Tubulin (Homo sapiens) (UniProt P68371+Q9H4B7+P0DPH7+P68366+Q13509+Q71U36+P04350+Q3ZCM7+P07437+P68363+Q9BQE3+Q6PEY2+Q13885+Q9BVA1+Q9BUF5); assay: Inhibition of tubulin polymerization in human BT-474 cells assessed as microtubule disruption at 2 uM by immunohistochemistry assay; type: cell-based
# Method in brief: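 Cells on glass coverslips exposed 48 h to 2 μM, with CA-4 as positive control. Fixed in 4% paraformaldehyde 20 min, permeabilized with 0.2% Triton X-100 5 min, held in methanol overnight at 4 °C, blocked in 1% BSA 60 min. Stained with α-tubulin antibody (1:1000, 2 h) then FITC anti-mouse secondary 1 h; microtubule network imaged by confocal microscopy.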
# MCF7 = assay: Cytotoxicity against human MCF-7 cells assessed as reduction in cell viability incubated for 48 hrs by MTT assay; type: functional, cell-based; details: MCF7, 48 h
# Method in brief: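 Cells plated at 3000-4500 per well and treated after 24 h. DMSO stocks (20 mM) were diluted in medium to final DMSO <0.1%, twofold series […], 48 h. MTT (0.5 mg/mL) was added for 4 h, formazan dissolved in DMSO, absorbance read at 570 nm.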
structure (smiles),measurement,setting,value
O=C(c1cn(Cc2cccc(Oc3ccccc3)c2)nn1)N1CCN(S(=O)(=O)c2ccc(Br)cc2)CC1,Activity,BT-474 [1],11.3%
same,Activity,BT-474 [2],Active
same,Activity,BT-474 [3],Active
same,Activity,BT-474 [4],7.02%
same,Activity,BT-474 [5],50.48%
same,Activity,BT-474 [6],9.09%
same,inhibition,Tubulin (Homo sapiens),Active
same,IC50,MCF7,2340 nM
